Experimental data reported in publication PMC11774189 (RSC Advances, 2025).
Where two headings read alike, the source gives them in different places.

Key:
[1] = system: HepG2 (hepatoma carcinoma) cell line; experiment: MTT cytotoxicity assay, HepG2 cells; format: cell-based, human; settings: read-out: IC50, HepG2
[2] = system: A549 (non-small lung cancer) cell line; experiment: MTT cytotoxicity assay, A549 cells; format: cell-based, human; settings: read-out: IC50, A549
[3] = system: MCF7 (breast cancer) cell line; experiment: MTT cytotoxicity assay, MCF7 cells; format: cell-based, human; settings: read-out: IC50, MCF7
[4] = system: Hek-293 human embryonic kidney cells; experiment: MTT cytotoxicity assay, Hek-293 cells; format: cell-based; settings: for IC50: read-out: IC50, Hek-293; for fold lower cytotoxicity against Hek-293 cells than to A549: Hek-293 vs A549
[5] = system: KB (epidermoid carcinoma) cell line; experiment: MTT cytotoxicity assay, KB cells; format: cell-based, human; settings: read-out: IC50, KB
A549 cells [6] = experiment: Annexin-V FITC and PI flow cytometry assay for apoptosis; format: cell-based, human; settings: 48 hours
Summary of the method: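 A549 cells seeded at 5×10^5 per 25 cm² flask, treated 48 h with test compound (0.45, 0.9, 1.8 μM), DMSO 1% vehicle or camptothecin 2 μM. Harvested, washed in cold PBS, resuspended in binding buffer, stained with annexin V plus PI (1 mg mL⁻¹ stock), 15 min at 37 °C, diluted in binding buffer, analysed by flow cytometry. Quadrants: live, early apoptotic, late apoptotic, necrotic.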

A549 cells [7] = experiment: Cell cycle analysis by PI flow cytometry; format: cell-based, human; settings: 24 hours
Summary of the method: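 A549 cells seeded at 3×10^5 per 25 cm² flask; exposed 24 h to test compound (0.45, 0.9, 1.8 μM) or DMSO 0.5%. Cells washed twice in PBS, fixed in ice-cold 70% ethanol at –20 °C for 2 h, pelleted, treated with RNase A (2.5 mg mL⁻¹) 15 min at 37 °C, stained 30 min with PI (1 mg mL⁻¹ stock), then flow cytometry for phase distribution.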

Molecule: 4′,6′-Dimethyl-3H-spiro[benzo[g]furo[3,4-b]quinoline-11,3′-indoline]-1,2′,5,10(4H)-tetraone [Compound 7g]
- IC50 ([1]; MTT, 3 days incubation): 6.74 ± 0.68 µM
- IC50 ([2]; MTT, 3 days incubation): 1.67 ± 0.17 µM
- IC50 ([3]; MTT, 3 days incubation): 2.62 ± 0.22 µM
- IC50 ([4]; MTT, 3 days incubation): 7.27 ± 0.78 µM
- IC50 ([5]; MTT, 3 days incubation): 4.85 ± 0.41 µM

Molecule: CC[C@@]1(O)C(=O)OCc2c1cc1n(c2=O)Cc2cc3ccccc3nc2-1 [Camptothecin, reference compound]
- % early apoptosis cells (Q2-4) (A549 cells [6]; A549, 2 μM): 30.71%
- % late apoptosis cells (Q2-2) (A549 cells [6]; A549, 2 μM): 11.05%
- % necrotic cells (Q2-1) (A549 cells [6]; A549, 2 μM): 1.99%
- % total apoptosis cells (A549 cells [6]; A549, 2 μM): 41.76%

Molecule: O=C1OCC2=C1C1(C(=O)Nc3ccccc31)C1=C(N2)C(=O)c2ccccc2C1=O (stereo not drawn) [Compound 7a, 3H-Spiro[benzo[g]furo[3,4-b]quinoline-11,3′-indoline]-1,2′,5,10(4H)-tetraone]
- IC50 ([1]; Homo sapiens, HepG2, 72 h): 5.33 ± 0.62 µM
- IC50 ([2]; Homo sapiens, A549, 72 h): 1.98 ± 0.16 µM
- IC50 ([3]; Homo sapiens, MCF7, 72 h): 1.95 ± 0.21 µM
- IC50 ([4]; Homo sapiens, HEK293, 72 h): 4.89 ± 0.44 µM
- IC50 ([5]; Homo sapiens, KB, 72 h): 5.33 ± 0.62 µM

Molecule: O=C1OCC2=C1C1(C(=O)Nc3ccc(Cl)cc31)C1=C(N2)C(=O)c2ccccc2C1=O (stereo not drawn) [Compound 7b, 5′-Chloro-3H-spiro[benzo[g]furo[3,4-b]quinoline-11,3′-indoline]-1,2′,5,10(4H)-tetraone]
- IC50 ([1]; Homo sapiens, HepG2, 72 h): 2.32 ± 0.31 µM
- IC50 ([2]; Homo sapiens, A549, 72 h): 1.41 ± 0.12 µM
- IC50 ([3]; Homo sapiens, MCF7, 72 h): 4.2 ± 0.5 µM
- IC50 ([4]; Homo sapiens, HEK293, 72 h): 3.32 ± 0.33 µM
- IC50 ([5]; Homo sapiens, KB, 72 h): 3.15 ± 0.21 µM

Molecule: Cc1ccc2c(c1)C1(C(=O)N2)C2=C(COC2=O)NC2=C1C(=O)c1ccccc1C2=O (stereo not drawn) [Compound 7c, 5′-Methyl-3H-spiro[benzo[g]furo[3,4-b]quinoline-11,3′-indoline]-1,2′,5,10(4H)-tetraone]
- IC50 ([1]; Homo sapiens, HepG2, 72 h): 4.02 ± 0.45 µM
- IC50 ([2]; Homo sapiens, A549, 72 h): 1.91 ± 0.2 µM
- IC50 ([3]; Homo sapiens, MCF7, 72 h): 4.17 ± 0.48 µM
- IC50 ([4]; Homo sapiens, HEK293, 72 h): 3.89 ± 0.4 µM
- IC50 ([5]; Homo sapiens, KB, 72 h): 3.46 ± 0.33 µM

Molecule: O=C1OCC2=C1C1(C(=O)Nc3ccc(Br)cc31)C1=C(N2)C(=O)c2ccccc2C1=O (stereo not drawn) [Compound 7d, 5′-Bromo-3H-spiro[benzo[g]furo[3,4-b]quinoline-11,3′-indoline]-1,2′,5,10(4H)-tetraone]
- IC50 ([1]; Homo sapiens, HepG2, 72 h): 4.34 ± 0.41 µM
- IC50 ([2]; Homo sapiens, A549, 72 h): 1.62 ± 0.17 µM
- IC50 ([3]; Homo sapiens, MCF7, 72 h): 2.07 ± 0.26 µM
- IC50 ([4]; Homo sapiens, HEK293, 72 h): 3.52 ± 0.37 µM
- IC50 ([5]; Homo sapiens, KB, 72 h): 4.75 ± 0.41 µM

Molecule: O=C1OCC2=C1C1(C(=O)Nc3c(Br)cc(Br)cc31)C1=C(N2)C(=O)c2ccccc2C1=O (stereo not drawn) [Compound 7f, 5′,7′-Dibromo-3H-spiro[benzo[g]furo[3,4-b]quinoline-11,3′-indoline]-1,2′,5,10(4H)-tetraone]
- IC50 ([1]; Homo sapiens, HepG2, 72 h): 3.28 ± 0.39 µM
- IC50 ([2]; Homo sapiens, A549, 72 h): 0.9 ± 0.09 µM
- IC50 ([3]; Homo sapiens, MCF7, 72 h): 1.84 ± 0.17 µM
- fold lower cytotoxicity against Hek-293 cells than to A549 [4]: about 7 fold
- IC50 ([4]; Homo sapiens, HEK293, 72 h): 6.7 ± 0.57 µM
- IC50 ([5]; Homo sapiens, KB, 72 h): 1.99 ± 0.22 µM
- % early apoptosis cells (Q2-4) (A549 cells [6]; A549, 0.45 μM): 1.76%
- % late apoptosis cells (Q2-2) (A549 cells [6]; A549, 0.45 μM): 1.26%
- % necrotic cells (Q2-1) (A549 cells [6]; A549, 0.45 μM): 0.64%
- % total apoptosis cells (A549 cells [6]; A549, 0.45 μM): 3.02%
- % early apoptosis cells (Q2-4) (A549 cells [6]; A549, 0.9 μM): 3.13%
- % late apoptosis cells (Q2-2) (A549 cells [6]; A549, 0.9 μM): 1.83%
- % necrotic cells (Q2-1) (A549 cells [6]; A549, 0.9 μM): 0.94%
- % early apoptosis cells (Q2-4) (A549 cells [6]; A549, 1.8 μM): 12.68%
- % late apoptosis cells (Q2-2) (A549 cells [6]; A549, 1.8 μM): 6.72%
- % necrotic cells (Q2-1) (A549 cells [6]; A549, 1.8 μM): 2.53%
- % total apoptosis cells (A549 cells [6]; A549, 1.8 μM): 19.4%
- % G0/G1 (A549 cells [7]; A549, 0.45 μM): 36.01%
- % G2/M (A549 cells [7]; A549, 0.45 μM): 13.49%
- % S (A549 cells [7]; A549, 0.45 μM): 47.96%
- % G0/G1 (A549 cells [7]; A549, 0.9 μM): 26.63%
- % G2/M (A549 cells [7]; A549, 0.9 μM): 4.17%
- % S (A549 cells [7]; A549, 0.9 μM): 67.93%
- % G0/G1 (A549 cells [7]; A549, 1.8 μM): 20.81%
- % G2/M (A549 cells [7]; A549, 1.8 μM): 13.61%
- % S (A549 cells [7]; A549, 1.8 μM): 63.88%

Molecule: O=C1OCC2=C1C1(C(=O)N(Cc3ccccc3)c3ccccc31)C1=C(N2)C(=O)c2ccccc2C1=O (stereo not drawn) [Compound 7h, 1′-Benzyl-3H-spiro[benzo[g]furo[3,4-b]quinoline-11,3′-indoline]-1,2′,5,10(4H)-tetraone]
- IC50 ([1]; Homo sapiens, HepG2, 72 h): 4.24 ± 0.38 µM
- IC50 ([2]; Homo sapiens, A549, 72 h): 1.71 ± 0.19 µM
- IC50 ([3]; Homo sapiens, MCF7, 72 h): 3.73 ± 0.38 µM
- IC50 ([4]; Homo sapiens, HEK293, 72 h): 2.72 ± 0.19 µM
- IC50 ([5]; Homo sapiens, KB, 72 h): 3.96 ± 0.34 µM

Molecule: O=C1OCC2=C1C1(C(=O)N(Cc3ccc(C(F)(F)F)cc3)c3ccccc31)C1=C(N2)C(=O)c2ccccc2C1=O (stereo not drawn) [Compound 7i, 1′-(4-(Trifluoromethyl)benzyl)-3H-spiro[benzo[g]furo[3,4-b]quinoline-11,3′-indoline]-1,2′,5,10(4H)-tetraone]
- IC50 ([1]; Homo sapiens, HepG2, 72 h): 4.5 ± 0.48 µM
- IC50 ([2]; Homo sapiens, A549, 72 h): 7.37 ± 0.83 µM
- IC50 ([3]; Homo sapiens, MCF7, 72 h): 3.72 ± 0.35 µM
- IC50 ([4]; Homo sapiens, HEK293, 72 h): 4.04 ± 0.42 µM
- IC50 ([5]; Homo sapiens, KB, 72 h): 4.65 ± 0.44 µM

Molecule: O=C1OCC2=C1C1(C(=O)N(Cc3ccc(Cl)cc3)c3ccccc31)C1=C(N2)C(=O)c2ccccc2C1=O (stereo not drawn) [Compound 7j, 1′-(4-Chlorobenzyl)-3H-spiro[benzo[g]furo[3,4-b]quinoline-11,3′-indoline]-1,2′,5,10(4H)-tetraone]
- IC50 ([1]; Homo sapiens, HepG2, 72 h): 5.78 ± 0.61 µM
- IC50 ([2]; Homo sapiens, A549, 72 h): 6.54 ± 0.69 µM
- IC50 ([3]; Homo sapiens, MCF7, 72 h): 4.09 ± 0.41 µM
- IC50 ([4]; Homo sapiens, HEK293, 72 h): 10.3 ± 1.06 µM
- IC50 ([5]; Homo sapiens, KB, 72 h): 5.6 ± 0.49 µM

Molecule: O=C1OCC2=C1C1(C(=O)N(Cc3ccc(Br)cc3F)c3ccccc31)C1=C(N2)C(=O)c2ccccc2C1=O (stereo not drawn) [Compound 7k, 1′-(4-Bromo-2-fluorobenzyl)-3H-spiro[benzo[g]furo[3,4-b]quinoline-11,3′-indoline]-1,2′,5,10(4H)-tetraone]
- IC50 ([1]; Homo sapiens, HepG2, 72 h): 20.9 ± 2.36 µM
- IC50 ([2]; Homo sapiens, A549, 72 h): 14 ± 1.59 µM
- IC50 ([3]; Homo sapiens, MCF7, 72 h): 15.1 ± 1.59 µM
- IC50 ([4]; Homo sapiens, HEK293, 72 h): > 28 µM
- IC50 ([5]; Homo sapiens, KB, 72 h): 27.3 ± 2.15 µM

Molecule: O=C1OCC2=C1C1(C(=O)N(Cc3ccc(C(F)(F)F)cc3)c3ccc(Cl)cc31)C1=C(N2)C(=O)c2ccccc2C1=O (stereo not drawn) [Compound 7l, 5′-Chloro-1′-(4-(trifluoromethyl)benzyl)-3H-spiro[benzo[g]furo[3,4-b]quinoline-11,3′-indoline]-1,2′,5,10(4H)-tetraone]
- IC50 ([1]; Homo sapiens, HepG2, 72 h): 15.1 ± 1.7 µM
- IC50 ([2]; Homo sapiens, A549, 72 h): 5.93 ± 0.64 µM
- IC50 ([3]; Homo sapiens, MCF7, 72 h): 13.4 ± 1.23 µM
- IC50 ([4]; Homo sapiens, HEK293, 72 h): > 27.7 µM
- IC50 ([5]; Homo sapiens, KB, 72 h): 17.8 ± 1.68 µM

Molecule: Cc1ccc2c(c1)N(Cc1ccc(Br)cc1F)C(=O)C21C2=C(COC2=O)NC2=C1C(=O)c1ccccc1C2=O (stereo not drawn) [Compound 7m, 1′-(4-Bromo-2-fluorobenzyl)-6′-methyl-3H-spiro[benzo[g]furo[3,4-b]quinoline-11,3′-indoline]-1,2′,5,10(4H)-tetraone]
- IC50 ([1]; Homo sapiens, HepG2, 72 h): 47.5 ± 2.15 µM
- IC50 ([2]; Homo sapiens, A549, 72 h): 13.3 ± 0.7 µM
- IC50 ([3]; Homo sapiens, MCF7, 72 h): 19.9 ± 0.89 µM
- IC50 ([4]; Homo sapiens, HEK293, 72 h): > 65 µM
- IC50 ([5]; Homo sapiens, KB, 72 h): 51.7 ± 1.78 µM

Molecule: O=C1OCC2=C1C1(C(=O)N(Cc3ccc(C(F)(F)F)cc3)c3cc(Br)c(Br)cc31)C1=C(N2)C(=O)c2ccccc2C1=O (stereo not drawn) [Compound 7n, 5′,6′-Dibromo-1′-(4-(trifluoromethyl)benzyl)-3H-spiro[benzo[g]furo[3,4-b]quinoline-11,3′-indoline]-1,2′,5,10(4H)-tetraone]
- IC50 ([1]; Homo sapiens, HepG2, 72 h): 6.74 ± 0.73 µM
- IC50 ([2]; Homo sapiens, A549, 72 h): 1.03 ± 0.13 µM
- IC50 ([3]; Homo sapiens, MCF7, 72 h): 2.11 ± 0.24 µM
- fold lower cytotoxicity against Hek-293 cells than to A549 [4]: ~22 fold
- fold lower cytotoxicity against Hek-293 cells than to MCF7 ([4]; Hek-293 vs MCF7): about 11 fold
- IC50 ([4]; Homo sapiens, HEK293, 72 h): 22.9 ± 2.2 µM
- IC50 ([5]; Homo sapiens, KB, 72 h): 4.36 ± 0.4 µM

Molecule: Cc1c2ccncc2c(C)c2c1[nH]c1ccccc12 [Ellipticine, reference compound]
- IC50 ([1]; Homo sapiens, HepG2, 72 h): 2.07 ± 0.12 µM
- IC50 ([2]; Homo sapiens, A549, 72 h): 1.34 ± 0.08 µM
- IC50 ([3]; Homo sapiens, MCF7, 72 h): 2.07 ± 0.16 µM
- IC50 ([4]; Homo sapiens, HEK293, 72 h): 5.64 ± 0.32 µM
